UBC13 inh – inhibitors of human UBC13 polyubiquitin chain formation | P61088 | TR-FRET | inhibition, % at 20 µM | 330,000 tested, 0.47% active | AID 485273; in the data active means inhibition above about 45%, passing the limit was not always enough
Target sequence (P61088 whole entry, looked up): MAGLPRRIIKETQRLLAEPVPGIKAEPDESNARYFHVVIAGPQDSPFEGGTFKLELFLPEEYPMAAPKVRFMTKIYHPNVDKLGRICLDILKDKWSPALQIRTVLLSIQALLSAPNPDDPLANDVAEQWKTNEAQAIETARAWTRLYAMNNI
PP1 inh – blocks human PP1-alpha phosphatase, a PP5 counter-screen; 320,000 tested, 0.9% active; P62136; AID 2235; inhibition, % at 6.7 µM; purified PP1alpha, OMFP fluorescence;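 active means inhibition above the mean inhibition of all tested compounds plus 3 SD, computed separately for each screening campaign, cut at about 15% in these data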
PP5 inh – PP5 (human) phosphatase inhibition | purified PP5c, OMFP substrate fluorescence | inhibition, % at 6.7 µM | 320,000 tested, 0.18% active;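 active means inhibition above the campaign's mean inhibition across all tested compounds plus 3 SD, cut at about 9.5% in these data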;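 further: 0% = DMSO only and 100% = 100 µM cantharidin control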
CTSL1 counter – counter-screen for PFM18AAP inhibitors: inhibitors of F. hepatica cathepsin L1. recombinant F. hepatica cathepsin L1, Z-Leu-Arg-MCA fluorescence. AID 1906. 300,000 tested, 0.49% active. inhibition, % at 5.96 µM;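 active means inhibition above the mean of all tested compounds plus 3 SD, set per screening campaign, cut at about 17% in these data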;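 further: 0% = plate median of test compound wells and 100% = 1 µM Z-Phe-Ala-diazomethylketone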
PREPL inhibitor – inhibits the human prolyl oligopeptidase-like enzyme; Q4J6C6; recombinant PREPL, fluorescence polarization activity-based probe; inhibition, % at 5.96 µM; 320,000 tested, 0.68% active; AID 2751; in the data active means inhibition above about 43%;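 further: 0% = enzyme with DMSO and 100% = wells lacking enzyme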
UCH37 inh – inhibitors of human deubiquitinating enzyme UCH37; AID 588478; Q9Y5K5; 330,000 tested, 0.33% active; inhibition, % (no concentration beside the values); purified proteasome/UCH37, Ub-AMC cleavage fluorescence;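 active means mean inhibition over replicate wells above about 20%, limit read from the data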;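 further: 0% = compound-free wells with enzyme and 100% = wells lacking proteasome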
Target sequence (Q9Y5K5 whole entry, looked up): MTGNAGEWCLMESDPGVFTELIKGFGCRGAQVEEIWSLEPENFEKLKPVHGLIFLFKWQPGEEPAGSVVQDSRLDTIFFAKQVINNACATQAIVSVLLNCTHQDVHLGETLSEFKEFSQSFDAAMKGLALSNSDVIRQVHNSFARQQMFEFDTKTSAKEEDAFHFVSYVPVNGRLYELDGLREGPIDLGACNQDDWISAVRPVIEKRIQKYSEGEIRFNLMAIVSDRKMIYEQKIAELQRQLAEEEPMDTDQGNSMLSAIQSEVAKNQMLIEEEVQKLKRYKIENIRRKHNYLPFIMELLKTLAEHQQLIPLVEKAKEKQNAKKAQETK
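assay system = human UCH37 enzyme supplied as purified proteasome complex | amount = proteasome at 0.15 nM in the dispensed enzyme solution | schedule = 30 min compound-proteasome preincubation then 25 min substrate reaction, room temperature | measured by = fluorescence, ex 355 nm, em 460 nm | benchmarks = no-proteasome wells (full inhibition) and compound-free wells (no inhibition)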
PP1 inh confirm – confirmation of human PP1 phosphatase inhibitors | shares compounds with PP1 inh | purified PP1alpha, OMFP substrate fluorescence | inhibition, % at 6.7 µM | 1,900 tested, 52% active;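 active means mean PP1 inhibition above a set limit taken from the earlier primary screen, cut at about 15% in these data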
PP5 counter – PP5 phosphatase inhibition, counter-screen for PP1 inhibitors | purified PP5c, OMFP fluorescence | AID 2360 | inhibition, % at 6.7 µM | shares compounds with PP1 inh | 1,900 tested, 4% active;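 active means mean PP5 inhibition over triplicate wells above about 9.5% taken from the earlier PP1 screen, limit read from the data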
Numbers without * were called inactive; i = inactive; / = no result given. The list is not random: actives were taken first. Their share in the collection is about 2.3%.

SMILES	UBC13 inh	PP1 inh	PP5 inh	CTSL1 counter	PREPL inhibitor	UCH37 inh	PP1 inh confirm	PP5 counter
COc1ccc(-n2c(Cn3c(=O)sc4ccccc43)nnc2SCC(=O)N2CCCC2)cc1	7	38*	1	-2	3	2	-5	-6
C=CCN1C(=O)C(CC(=O)Nc2ccccc2)SC1=Nc1nccs1 (stereo not drawn)	/	/	/	/	/	0	/	/
COc1ccc(C(C)=NNC(=O)c2nnn(-c3nonc3N)c2-c2ccccc2)cc1	/	/	/	/	/	-52	/	/
CCNC(=S)NN=Cc1c(C)nn(-c2cccc(Cl)c2)c1Cl	/	/	/	/	/	1	/	/
O=C(N/N=C/c1c(O)n(-c2ccccc2Cl)c(=O)c2ccccc12)C1COc2ccccc2O1 (stereo not drawn)	-10	19*	-3	0	2	-15	23*	-3
Fc1ccc(-[n+]2nc(Nc3ccccc3)sc2-c2c3ccccc3cc3ccccc23)cc1	-8	22*	2	-2	13	5	5	1
CCn1c(N)c(C(=O)NCC2CCCO2)sc1=S (stereo not drawn)	-14	-1	1	-1	0	5	/	/
Cc1ccc(NC(=O)/C(=C\c2cccc([N+](=O)[O-])c2)NC(=O)c2cccs2)cc1	1	24*	-3	1	0	4	18*	-4
Cc1ccc(NC(=O)COC(=O)c2ccc3c(c2)NC(=O)C2CCCN32)cc1 (stereo not drawn)	-18	19*	0	1	-1	-46	11	5
O=C1CC(=C(c2ccccc2)c2ccccc2)C(=O)N1CCN1CCN(c2cccc(Cl)c2)CC1	7	4	3	-2	7	1	/	/
Cc1cc(-c2csc(NCc3ccccc3)n2)c(C)n1C	/	/	/	/	/	3	/	/
CC1CC(C)CN(S(=O)(=O)c2ccc(C(=O)Nc3nnc(C4CC4)o3)cc2)C1 (stereo not drawn)	-16	19*	2	7	23	2	27*	-2
Cc1cccc(NC(=O)C2C3C=CC(C4CC34)C2C(=O)O)c1 (stereo not drawn)	1	5	3	0	-4	2	/	/
CCn1c(=O)c(C(=O)NNC(=O)c2ccccc2Cl)c(O)c2ccccc21	6	19*	1	-1	8	-3	14	-2
CCOC(=O)C1CCCN(c2ccc(NC(=O)c3snc4c(=O)[nH]cnc34)cc2)C1 (stereo not drawn)	-54	23*	-1	1	15	2	26*	-1
CCc1ccccc1NC(=O)CCS(=O)(=O)c1ccc(OC)cc1	4	37*	-2	-5	1	4	-2	-5
Nc1nonc1-n1nnc(C(=O)NN=Cc2cccc(Cl)c2)c1CSc1ccccc1	/	/	/	/	/	5	/	/
Cc1cc(C(=O)COc2cccnc2[N+](=O)[O-])c(C)n1Cc1cccs1	6	18*	9.9*	-4	3	4	2	1
COc1ccc(C(C)=NNC(=O)Cc2ccc(Cl)cc2)cc1	/	/	/	/	/	1	/	/
O=C(COc1ccc(-c2ccccc2)cc1)N/N=C/c1ccccc1Br	4	18*	6	4	-16	/	3	-1
COc1c(O)cccc1C=NNC(=O)Cn1ccnc1C	/	/	/	/	/	0	/	/
O=C(O)CSc1nnc(COc2ccc(Br)cc2)n1-c1ccccc1	-4	31*	2	3	-14	/	3	2
O=C(Nc1cc(S(=O)(=O)N2CCCCC2)ccc1Cl)c1ccccc1NS(=O)(=O)c1ccc(F)cc1	/	20*	7	3	-1	-60	14	8
COc1ccccc1NC(=O)c1c(Nc2ccccc2F)sc(C(=O)Nc2cccc(Cl)c2)c1N	-5	22*	0	0	6	3	2	2
C/C(=N/NC(=O)c1cc2ccccc2cc1O)C1C(=O)c2ccccc2C1=O	-16	24*	6	5	33	/	17*	-4
SMILES	UBC13 inh	PP1 inh	PP5 inh	CTSL1 counter	PREPL inhibitor	UCH37 inh	PP1 inh confirm	PP5 counter
Cc1ccccc1N(CC(=O)NN=Cc1ccc(F)cc1)C(=O)c1ccccc1	/	/	/	/	/	5	/	/
CN(C)c1ccc(C(C(=O)NCC2CCCO2)N(C(=O)c2snc(C(N)=O)c2N)c2ccc3c(c2)OCO3)cc1 (stereo not drawn)	38	4	-2	6	10	/	/	/
Cc1c(OCC(=O)N[C@@H](Cc2ccccc2)C(=O)O)ccc2c3c(c(=O)oc12)CCC3	-4	0	0	-1	4	-22	/	/
Cc1ccc(C)n1-c1ccc(-c2nnco2)cc1	-3	24*	0	-1	17	/	1	-3
NS(=O)(=O)c1ccc(N=Nc2ccc(O)c3ncccc23)cc1	-191	51*	4	6	9	5	37*	-2
N#Cc1c(N2CCCC(O)C2)nc(N)c2c(N)nc3c(c12)CC(=O)N3C12CC3CC(CC(C3)C1)C2 (stereo not drawn)	-22	19*	14*	25*	23	-57	9	57*
CC(C)(C)C(=O)N1N=C(c2ccc(NS(C)(=O)=O)cc2)CC1c1cccs1 (stereo not drawn)	7	23*	8	16	3	-12	-1	-2
COc1ccc(C=NNC(=O)C2(C)NC(C)(C)Cc3ccccc32)cc1 (stereo not drawn)	/	/	/	/	/	8	/	/
O=C(NN=Cc1ccc(OCc2ccccc2)cc1)c1ccncc1	/	/	/	/	/	-66	/	/
Cn1cccc1-c1cc(C(=O)N/N=C/c2cc(Br)ccc2O)[nH]n1	-2	21*	1	4	21	/	22*	-4
CC1=CC(=NNC(=O)c2ccccc2)CC1	/	/	/	/	/	-1	/	/
O=C1OC(=O)C2C1[C@@H]1CC[C@H]2O1 (stereo partly drawn)	11	79*	77*	-1	-4	1	66*	69*
CCCCCCCCCCCCCCCC[N+](C)(C)CC	91*	20*	3	7	32	19	-11	2
CC(OC(=O)c1c2c(nc3ccccc13)/C(=C\c1ccc3c(c1)OCO3)CCC2)C(=O)Nc1ccc(S(N)(=O)=O)cc1 (stereo not drawn)	/	/	/	/	/	-289	/	/
COc1cccc(/C=C/C(=O)OCC(=O)c2ccc3c(c2)NC(=O)CO3)c1	-23	33*	1	/	9	-2	28*	-3
COC(=O)c1c(N)n(CCCN2CCOCC2)c2nc3ccccc3nc12	-2	-2	0	3	9	i	/	/
Cc1ccc(NC(=O)C2C3CCC(O3)C2C(=O)O)cc1C (stereo not drawn)	7	81*	83*	0	16	-2	22*	43*
CN([C@@H](Cc1ccc(OS(=O)(=O)c2cccc3cnccc23)cc1)C(=O)N1CCN(c2ccccc2)CC1)S(=O)(=O)c1cccc2cnccc12	-30	29*	1	-1	9	0	20*	2
O=C(C[n+]1ccc(C=NO)cc1)NC(=O)Nc1ccccc1	/	/	/	/	/	0	/	/
Cn1c(=O)[nH]c2ncccc21	9	28*	-1	-2	2	-4	-3	-6
Nc1nonc1-n1nnc(C(=O)NN=Cc2ccc(Cl)cc2)c1-c1ccc2c(c1)OCO2	/	/	/	/	/	1	/	/
